According to ChEMBL document CHEMBL5303300, “EUbOPEN Chemogenomics Library - Multiplex” (2023):
Values joined by “and” are separate entries in the source; they are usually repeats but may differ in a detail not shown here. Equal entries are not always repeated.

Tested on: HEK-293T
Test: Multiplex assay against HEK293T
Type: toxicity, cell-based
Details: human, number of replicates 2
In short: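 Imaging took place on a CQ1 microscope at 37°C and 5% CO2 once compound had been added to live cells stained at seeding with Hoechst33342, BioTracker Green Microtubule Cytoskeleton Dye, MitoTracker Red and Annexin V Alexa Fluor 680. CellPathfinder machine-learning gating classed cells as Hoechst high-intensity objects or normal cells, classed normal cells as having healthy, pyknosed or fragmented nuclei, and classed pyknosed cells as mitotic or apoptotic. Tubulin, mitochondrial-mass and membrane-permeability phenotypes are per cents of the healthy-nucleus cells.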

[1] = 12 h, 1 µM, compound concentration 1 uM
[2] = 12 h, 10 µM, compound concentration 10 uM
[3] = 24 h, 1 µM, compound concentration 1 uM
[4] = 24 h, 10 µM, compound concentration 10 uM
[5] = 48 h, 1 µM, compound concentration 1 uM
[6] = 48 h, 10 µM, compound concentration 10 uM

Structure (SMILES): COc1nc2ccc([C@@](O)(c3ccc(Cl)cc3)c3cncn3C)cc2c(Cl)c1Cc1ccc(-n2cccn2)cc1 [JNJ-53721590]
- Population Apoptotic (%) [1]: 43% and 52%
- Population Fragmented Nuclei (%) [1]: 4% and 2%
- Population Healthy Nuclei (%) [1]: 81%
- Population Hoechst High Intensity Objects (%) [1]: 7%
- Population Membrane Permeable-Phenotype (%) [1]: 4% and 5%
- Population Mitochondria Different-Phenotype (%) [1]: 26%
- Population Mitotic Cells (%) [1]: 56% and 47%
- Population Normal (%) [1]: 92%
- Population Pyknosed Nuclei (%) [1]: 13% and 15%
- Population Tubulin-Different-Phenotype (%) [1]: 74% and 70%
- Total Cell Count [1]: 675 and 403
- Population Apoptotic (%) [2]: 41% and 64%
- Population Fragmented Nuclei (%) [2]: 2%
- Population Healthy Nuclei (%) [2]: 88%
- Population Hoechst High Intensity Objects (%) [2]: 6%
- Population Membrane Permeable-Phenotype (%) [2]: 21% and 12%
- Population Mitochondria Different-Phenotype (%) [2]: 24%
- Population Mitotic Cells (%) [2]: 58% and 35%
- Population Normal (%) [2]: 93%
- Population Pyknosed Nuclei (%) [2]: 9% and 8%
- Population Tubulin-Different-Phenotype (%) [2]: 94%
- Total Cell Count [2]: 831 and 720
- Population Apoptotic (%) [3]: 42% and 54%
- Population Fragmented Nuclei (%) [3]: 6% and 3%
- Population Healthy Nuclei (%) [3]: 84% and 87%
- Population Hoechst High Intensity Objects (%) [3]: 8% and 7%
- Population Membrane Permeable-Phenotype (%) [3]: 4% and 1%
- Population Mitochondria Different-Phenotype (%) [3]: 11% and 15%
- Population Mitotic Cells (%) [3]: 57% and 45%
- Population Normal (%) [3]: 91% and 92%
- Population Pyknosed Nuclei (%) [3]: 8%
- Population Tubulin-Different-Phenotype (%) [3]: 57% and 53%
- Total Cell Count [3]: 1025 and 592
- Population Apoptotic (%) [4]: 37% and 57%
- Population Fragmented Nuclei (%) [4]: 2% and 1%
- Population Healthy Nuclei (%) [4]: 87% and 84%
- Population Hoechst High Intensity Objects (%) [4]: 5% and 8%
- Population Membrane Permeable-Phenotype (%) [4]: 16% and 11%
- Population Mitochondria Different-Phenotype (%) [4]: 19% and 23%
- Population Mitotic Cells (%) [4]: 62% and 42%
- Population Normal (%) [4]: 94% and 91%
- Population Pyknosed Nuclei (%) [4]: 9% and 13%
- Population Tubulin-Different-Phenotype (%) [4]: 95% and 96%
- Total Cell Count [4]: 856 and 731
- Population Apoptotic (%) [5]: 18% and 38%
- Population Fragmented Nuclei (%) [5]: 10% and 8%
- Population Healthy Nuclei (%) [5]: 86% and 85%
- Population Hoechst High Intensity Objects (%) [5]: 8% and 11%
- Population Membrane Permeable-Phenotype (%) [5]: 5% and 2%
- Population Mitochondria Different-Phenotype (%) [5]: 2% and 7%
- Population Mitotic Cells (%) [5]: 81% and 61%
- Population Normal (%) [5]: 91% and 88%
- Population Pyknosed Nuclei (%) [5]: 3% and 6%
- Population Tubulin-Different-Phenotype (%) [5]: 37% and 39%
- Total Cell Count [5]: 2031 and 1111
- Population Apoptotic (%) [6]: 40% and 52%
- Population Fragmented Nuclei (%) [6]: 5% and 6%
- Population Healthy Nuclei (%) [6]: 90% and 87%
- Population Hoechst High Intensity Objects (%) [6]: 10% and 12%
- Population Membrane Permeable-Phenotype (%) [6]: 28% and 21%
- Population Mitochondria Different-Phenotype (%) [6]: 3% and 4%
- Population Mitotic Cells (%) [6]: 60% and 47%
- Population Normal (%) [6]: 89% and 87%
- Population Pyknosed Nuclei (%) [6]: 4% and 5%
- Population Tubulin-Different-Phenotype (%) [6]: 93% and 95%
- Total Cell Count [6]: 993 and 855

Structure (SMILES): COc1ccc(-c2cc3c(C)nc(N)nc3n([C@H]3CC[C@H](OCCO)CC3)c2=O)cn1 [PF-04691502]
- Population Apoptotic (%) [1]: 74% and 67%
- Population Fragmented Nuclei (%) [1]: 3% and 2%
- Population Healthy Nuclei (%) [1]: 86% and 87%
- Population Hoechst High Intensity Objects (%) [1]: 12% and 13%
- Population Membrane Permeable-Phenotype (%) [1]: 0% and 2%
- Population Mitochondria Different-Phenotype (%) [1]: 36% and 56%
- Population Mitotic Cells (%) [1]: 25% and 32%
- Population Normal (%) [1]: 87% and 86%
- Population Pyknosed Nuclei (%) [1]: 10%
- Population Tubulin-Different-Phenotype (%) [1]: 60% and 67%
- Total Cell Count [1]: 425 and 310
- Population Apoptotic (%) [2]: 73% and 71%
- Population Fragmented Nuclei (%) [2]: 7% and 3%
- Population Healthy Nuclei (%) [2]: 69% and 75%
- Population Hoechst High Intensity Objects (%) [2]: 24% and 19%
- Population Membrane Permeable-Phenotype (%) [2]: 1% and 5%
- Population Mitochondria Different-Phenotype (%) [2]: 80% and 72%
- Population Mitotic Cells (%) [2]: 26% and 28%
- Population Normal (%) [2]: 75% and 80%
- Population Pyknosed Nuclei (%) [2]: 23% and 21%
- Population Tubulin-Different-Phenotype (%) [2]: 77% and 78%
- Total Cell Count [2]: 170 and 187
- Population Apoptotic (%) [3]: 71% and 78%
- Population Fragmented Nuclei (%) [3]: 7%
- Population Healthy Nuclei (%) [3]: 76% and 81%
- Population Hoechst High Intensity Objects (%) [3]: 24% and 20%
- Population Membrane Permeable-Phenotype (%) [3]: 1%
- Population Mitochondria Different-Phenotype (%) [3]: 40% and 55%
- Population Mitotic Cells (%) [3]: 28% and 21%
- Population Normal (%) [3]: 75% and 79%
- Population Pyknosed Nuclei (%) [3]: 16% and 10%
- Population Tubulin-Different-Phenotype (%) [3]: 64% and 68%
- Total Cell Count [3]: 314 and 266
- Population Apoptotic (%) [4]: 66% and 60%
- Population Fragmented Nuclei (%) [4]: 9% and 7%
- Population Healthy Nuclei (%) [4]: 70% and 77%
- Population Hoechst High Intensity Objects (%) [4]: 26% and 30%
- Population Membrane Permeable-Phenotype (%) [4]: 2% and 0%
- Population Mitochondria Different-Phenotype (%) [4]: 72% and 61%
- Population Mitotic Cells (%) [4]: 33% and 40%
- Population Normal (%) [4]: 73% and 69%
- Population Pyknosed Nuclei (%) [4]: 20% and 14%
- Population Tubulin-Different-Phenotype (%) [4]: 79% and 69%
- Total Cell Count [4]: 163 and 192
- Population Apoptotic (%) [5]: 70% and 77%
- Population Fragmented Nuclei (%) [5]: 9% and 10%
- Population Healthy Nuclei (%) [5]: 69% and 65%
- Population Hoechst High Intensity Objects (%) [5]: 28% and 27%
- Population Membrane Permeable-Phenotype (%) [5]: 0% and 1%
- Population Mitochondria Different-Phenotype (%) [5]: 42% and 44%
- Population Mitotic Cells (%) [5]: 29% and 22%
- Population Normal (%) [5]: 71% and 72%
- Population Pyknosed Nuclei (%) [5]: 20% and 24%
- Population Tubulin-Different-Phenotype (%) [5]: 69% and 75%
- Total Cell Count [5]: 275 and 280
- Population Apoptotic (%) [6]: 70% and 64%
- Population Fragmented Nuclei (%) [6]: 14% and 18%
- Population Healthy Nuclei (%) [6]: 74%
- Population Hoechst High Intensity Objects (%) [6]: 31% and 28%
- Population Membrane Permeable-Phenotype (%) [6]: 0% and 1%
- Population Mitochondria Different-Phenotype (%) [6]: 40% and 27%
- Population Mitotic Cells (%) [6]: 30% and 35%
- Population Normal (%) [6]: 68% and 71%
- Population Pyknosed Nuclei (%) [6]: 10% and 6%
- Population Tubulin-Different-Phenotype (%) [6]: 61% and 50%
- Total Cell Count [6]: 273 and 293

Structure (SMILES): C=CC(=O)Nc1ccc2[nH]c(=O)n(C3CCN(Cc4ccc(-c5ccc6c(c5)NC(=O)CO6)cc4)CC3)c2c1 [RL2578]
- Population Apoptotic (%) [1]: 38% and 52%
- Population Fragmented Nuclei (%) [1]: 3%
- Population Healthy Nuclei (%) [1]: 85%
- Population Hoechst High Intensity Objects (%) [1]: 8% and 6%
- Population Membrane Permeable-Phenotype (%) [1]: 4% and 5%
- Population Mitochondria Different-Phenotype (%) [1]: 17%
- Population Mitotic Cells (%) [1]: 61% and 47%
- Population Normal (%) [1]: 91% and 93%
- Population Pyknosed Nuclei (%) [1]: 10% and 11%
- Population Tubulin-Different-Phenotype (%) [1]: 66% and 57%
- Total Cell Count [1]: 749 and 364
- Population Apoptotic (%) [2]: 39% and 60%
- Population Fragmented Nuclei (%) [2]: 2% and 1%
- Population Healthy Nuclei (%) [2]: 92% and 89%
- Population Hoechst High Intensity Objects (%) [2]: 6% and 10%
- Population Membrane Permeable-Phenotype (%) [2]: 10% and 6%
- Population Mitochondria Different-Phenotype (%) [2]: 39%
- Population Mitotic Cells (%) [2]: 60% and 40%
- Population Normal (%) [2]: 93% and 89%
- Population Pyknosed Nuclei (%) [2]: 4% and 8%
- Population Tubulin-Different-Phenotype (%) [2]: 97% and 96%
- Total Cell Count [2]: 579 and 597
- Population Apoptotic (%) [3]: 44% and 59%
- Population Fragmented Nuclei (%) [3]: 6% and 4%
- Population Healthy Nuclei (%) [3]: 86% and 88%
- Population Hoechst High Intensity Objects (%) [3]: 4%
- Population Membrane Permeable-Phenotype (%) [3]: 4% and 3%
- Population Mitochondria Different-Phenotype (%) [3]: 7% and 9%
- Population Mitotic Cells (%) [3]: 56% and 40%
- Population Normal (%) [3]: 95%
- Population Pyknosed Nuclei (%) [3]: 6% and 7%
- Population Tubulin-Different-Phenotype (%) [3]: 42% and 38%
- Total Cell Count [3]: 1138 and 534
- Population Apoptotic (%) [4]: 53% and 81%
- Population Fragmented Nuclei (%) [4]: 3% and 4%
- Population Healthy Nuclei (%) [4]: 93% and 90%
- Population Hoechst High Intensity Objects (%) [4]: 8% and 9%
- Population Membrane Permeable-Phenotype (%) [4]: 5% and 2%
- Population Mitochondria Different-Phenotype (%) [4]: 35% and 46%
- Population Mitotic Cells (%) [4]: 46% and 18%
- Population Normal (%) [4]: 91% and 90%
- Population Pyknosed Nuclei (%) [4]: 2% and 4%
- Population Tubulin-Different-Phenotype (%) [4]: 90% and 94%
- Total Cell Count [4]: 626 and 621
- Population Apoptotic (%) [5]: 16% and 19%
- Population Fragmented Nuclei (%) [5]: 15% and 13%
- Population Healthy Nuclei (%) [5]: 81% and 82%
- Population Hoechst High Intensity Objects (%) [5]: 8% and 7%
- Population Membrane Permeable-Phenotype (%) [5]: 6% and 4%
- Population Mitochondria Different-Phenotype (%) [5]: 0% and 2%
- Population Mitotic Cells (%) [5]: 83% and 80%
- Population Normal (%) [5]: 91% and 92%
- Population Pyknosed Nuclei (%) [5]: 2% and 3%
- Population Tubulin-Different-Phenotype (%) [5]: 18% and 21%
- Total Cell Count [5]: 2736 and 1194
- Population Apoptotic (%) [6]: 32% and 60%
- Population Fragmented Nuclei (%) [6]: 11% and 7%
- Population Healthy Nuclei (%) [6]: 84% and 86%
- Population Hoechst High Intensity Objects (%) [6]: 13%
- Population Membrane Permeable-Phenotype (%) [6]: 3% and 1%
- Population Mitochondria Different-Phenotype (%) [6]: 15% and 25%
- Population Mitotic Cells (%) [6]: 67% and 40%
- Population Normal (%) [6]: 86%
- Population Pyknosed Nuclei (%) [6]: 4% and 6%
- Population Tubulin-Different-Phenotype (%) [6]: 71% and 82%
- Total Cell Count [6]: 795 and 718
